The values below come from ChEMBL document CHEMBL4513216, “Probing the Open Global Health Chemical Diversity Library for Multistage-Active Starting Points for Next-Generation Antimalarials” (ACS Infect Dis, 2020).

A short description of the data set: Toxicity liver stage against HepG2, at 10uM. The arrangement: test concentration 10 uM, cell line HepG2-A16-CD81EGFP. The conditions noted are these: human, HepG2-A16-CD81EGFP cells; read-out: INHIBITION
The data set is classed as cell-based. Summed up: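 Uninfected HepG2-A16-CD81EGFP cells, 3 × 10^3 per well, 1536-well, plated on prespotted compound at 10 μM final, parasite-free screening media added to match infected plates; puromycin 10 μM positive, DMSO 0.5% negative; run in parallel with 48 h PbLuc assay at 37 °C, 5% CO2; viability by CellTiter-Glo luminescence, normalized to controls.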
With `CCOc1cc(CNc2nnn(C)n2)ccc1OCc1ccc(Cl)cc1`, the cytotoxicity at 10 µM amounted to 6.04%.

With `O=C1CSC(c2ccsc2)c2c(n(C3CCCC3)[nH]c2=O)N1` (stereo unspecified), the cytotoxicity at 10 µM was -11.6%.

For the molecule `COCCn1ccc2c(C(=O)NC3CN4CCC3CC4)cccc21` (stereo unspecified), the cytotoxicity at 10 µM is -51.6%.

Take `Cc1ccc(NC(=O)c2nc3c(s2)CCCN3C(C)C)cn1`: the cytotoxicity at 10 µM is 0.93%.

In the case of `CN(C)S(=O)(=O)N1CCC2(COCc3cnc(NCC4CC4)nc32)C1` (stereo unspecified), the cytotoxicity at 10 µM came out at 7.66%.

Turning to `COCCO[C@H]1CCN(C(=O)NC2CC2)[C@H]1Cc1cnn(C)c1`, the cytotoxicity at 10 µM was determined as 8.36%.

Regarding `CN(c1ncc(C(=O)NCc2ccccc2)c(N)n1)C1CCCCC1`, the cytotoxicity at 10 µM was -4.31%.

Regarding `Cc1ccnn1CC(=O)Nc1cc(-c2ccncc2)[nH]n1`, the cytotoxicity at 10 µM was -4.34%.

With `Cn1ccnc1-c1nc(NC2CCCC2)ncc1-c1cccc(F)c1`, the cytotoxicity at 10 µM turned out to be 14.1%.

Take `Cn1cc(CN2CCCCC2c2ccc(-c3cccc(F)c3)nc2)cn1` (stereo unspecified): the cytotoxicity at 10 µM turned out to be 6.77%.

`O=C(COc1ccccc1F)N1CCCCC1c1ccn2ccnc2n1` (stereo unspecified): the cytotoxicity at 10 µM is -8.52%.

Consider `O=C(C1CCCC1)N1CCCC(c2cccc(-n3ccnc3)n2)C1` (stereo unspecified), for which the cytotoxicity at 10 µM is -5.52%.

Turning to `c1ccc(C2=NOC3(CCN(Cc4c[nH]c5ccccc45)CC3)C2)cc1`, the cytotoxicity at 10 µM stood at 3.93%.

For the molecule `Cc1ccc(-n2nnnc2SCN2CCCCC2=O)cc1C`, the cytotoxicity at 10 µM is -46.6%.

Regarding `Cc1cnn(CC2CN(c3ncnc4c3CCC4)CCO2)c1` (stereo unspecified), the cytotoxicity at 10 µM is 56.5%.

Regarding `COC(=O)NCC(=O)N1CCC(c2cc3ccccc3[nH]2)CC1`, the cytotoxicity at 10 µM was -8.55%.

For `CC(c1ccc(F)cc1F)N1CCN(CCN2CCCC2=O)CC1` (stereo unspecified), the cytotoxicity at 10 µM was -5.61%.

Take `COc1ccc(C2CCN(CCCC#N)CC2)cc1`: the cytotoxicity at 10 µM was -9.89%.

Take `O=C(NCc1nnc2ccccn12)N1CCOC(c2cccs2)C1` (stereo unspecified): the cytotoxicity at 10 µM is 1.64%.

As for `CC(C)c1ncc2c(n1)CN(c1ncnc3[nH]ccc13)CC2`, the cytotoxicity at 10 µM is -3.28%.

For `Cc1noc(C)c1CN(C)Cc1csc(-c2ccccc2F)n1`, the cytotoxicity at 10 µM was 37.2%.

`N#Cc1ccccc1N1CCCN(CC(=O)Nc2ccccc2Cl)CC1`: the cytotoxicity at 10 µM was 1.11%.

With `Fc1ccc(CNCc2nnc3n2CC(C(F)(F)F)CC3)c(F)c1` (stereo unspecified), the cytotoxicity at 10 µM was 0.411%.

Regarding `CCCn1cc(CNCC(c2ccc(C)s2)N2CCOCC2)cn1` (stereo unspecified), the cytotoxicity at 10 µM was -0.248%.

For `Cc1ccc(C2CCCN2CC(=O)N(CCC#N)c2ccccc2)cc1` (stereo unspecified), the cytotoxicity at 10 µM was -6.89%.

For `COc1cc(CNC(C)c2cccc(Cl)c2)cc(OC)c1OC` (stereo unspecified), the cytotoxicity at 10 µM turned out to be 5.02%.

Turning to `CCC(CNC(=O)c1ccccc1OC)N1CCc2ccccc2C1` (stereo unspecified), the cytotoxicity at 10 µM came to 12%.

Turning to `CN(CCCc1n[nH]c(N)c1C#N)C(=O)Nc1cc(Cl)cc(Cl)c1`, the cytotoxicity at 10 µM is 11.1%.

Turning to `OCc1cc2ccccc2nc1NCC1CCN(CC(F)(F)F)C1` (stereo unspecified), the cytotoxicity at 10 µM was -55.7%.

With `CCNC(=O)N(C)C(c1cccnc1)C(C)C` (stereo unspecified), the cytotoxicity at 10 µM is -10.2%.

For `CSCc1cc(F)ccc1CNCc1ncc[nH]1`, the cytotoxicity at 10 µM stood at 11.5%.

Consider `CCOc1ccccc1CNC(=O)NCC(c1cnn(C)c1)N(C)C` (stereo unspecified), for which the cytotoxicity at 10 µM was found to be 4.15%.

In the case of `CC(NCc1cccs1)c1ccc(OCc2nccn2C)cc1` (stereo unspecified), the cytotoxicity at 10 µM was -7.88%.

In the case of `CC1CN(C(=O)c2cscn2)c2ccccc2S1` (stereo unspecified), the cytotoxicity at 10 µM stood at 6.43%.

As to `Cc1oncc1C(=O)N1CC[C@H]2[C@H]1CCN2S(C)(=O)=O`, the cytotoxicity at 10 µM was -99.4%.

For the molecule `O=C(Cc1ccsc1)N1C[C@H]2CCC[C@@]2(COCc2ccccn2)C1`, the cytotoxicity at 10 µM is -102%.

As for `c1csc(COC[C@H]2CCC[C@]23CN(Cc2ccoc2)CCO3)n1`, the cytotoxicity at 10 µM was -67.3%.

For `O=c1[nH][nH]cc1-c1ccnc(NCCc2cccc(O)c2)n1`, the cytotoxicity at 10 µM was -7.83%.

`C[C@@H]1CN(C2CCN(Cc3cnc(-c4cccs4)nc3)CC2)C[C@H](C)O1`: the cytotoxicity at 10 µM was -13.7%.

For the molecule `CSC(C)CCN(Cc1ccccn1)Cc1sccc1C` (stereo unspecified), the cytotoxicity at 10 µM was -2.49%.

As for `COCCN(Cc1ccc(C)cc1)Cc1c[nH]cn1`, the cytotoxicity at 10 µM was -42.3%.

For `CC(C)c1cc(CN(C)C(=O)C(C)N2CCc3ccccc3C2)no1` (stereo unspecified), the cytotoxicity at 10 µM amounted to 4.24%.

Consider `Nc1nc2c(c(NCc3ccc(C(=O)N4CCCC4)cc3)n1)CCCC2`, for which the cytotoxicity at 10 µM was found to be 21.1%.

As to `COc1ccc(Oc2ccc(C(F)(F)F)cn2)cc1CN1CCCC1`, the cytotoxicity at 10 µM is -5.62%.

Consider `CC(Oc1ccc2c(c1)OCO2)C(=O)N1CCC(N2CCOCC2)CC1` (stereo unspecified), for which the cytotoxicity at 10 µM is -13.5%.

For `COc1ccc(C(=O)C2CCCN(Cc3ccncc3)C2)cc1OC` (stereo unspecified), the cytotoxicity at 10 µM was -0.677%.

Turning to `COCCN(C)C(=O)c1ccccc1-n1cccn1`, the cytotoxicity at 10 µM is -4.57%.

On to `CN(Cc1nccs1)C1CCN(c2cccc(-c3cscn3)c2)CC1`, for which the cytotoxicity at 10 µM was -1.26%.

As for `Cn1ncc2c(N3CCCC4(CCNC4)C3)nc(C(C)(C)C)nc21` (stereo unspecified), the cytotoxicity at 10 µM is -45.8%.

Consider `COCc1cc(N2CCOC(c3ccc(Cl)c(Cl)c3)C2)ncn1` (stereo unspecified), for which the cytotoxicity at 10 µM came out at 0.635%.

For the molecule `CCN(C)S(=O)(=O)NC(C)c1cnc(N(C)C2CCCCC2)nc1C` (stereo unspecified), the cytotoxicity at 10 µM is -123%.

For `O=C(c1ccon1)N1CCCCC1c1nc2cc(F)ccc2[nH]1` (stereo unspecified), the cytotoxicity at 10 µM was 2.58%.

On to `COc1ccc(-n2ncc(C(C)NC3Cc4ccccc4C3)c2C)cc1` (stereo unspecified), for which the cytotoxicity at 10 µM is -6.32%.

As for `COCCN1CCN(Cc2ccncc2)[C@H]2CS(=O)(=O)C[C@H]21`, the cytotoxicity at 10 µM was -10.2%.

In the case of `CCCN(C(=O)c1ccccn1)c1nc2c(s1)CCc1c-2cnn1C`, the cytotoxicity at 10 µM was 6.23%.

Regarding `CC1CN(C)CCN1C(=O)c1ccn(-c2ccccc2)n1` (stereo unspecified), the cytotoxicity at 10 µM turned out to be 0.533%.

On to `O=C(COCC(F)(F)F)NS(=O)(=O)c1ccc2c(c1)OCCCO2`, for which the cytotoxicity at 10 µM is -6.8%.

For the molecule `O=C(NCCc1ccn(-c2ccccc2)n1)N1CCSCC1`, the cytotoxicity at 10 µM was -2.71%.

`Cc1nc(CN(C)C2CCN(CC3CCCCC3)C2)no1` (stereo unspecified): the cytotoxicity at 10 µM was -7.49%.

On to `CNC(=O)COc1ccccc1CNC1CCc2ncnn2C1` (stereo unspecified), for which the cytotoxicity at 10 µM was -13.6%.

Consider `CCn1ncc2c1CCCC2NCC1=Cc2ccccc2OC1` (stereo unspecified), for which the cytotoxicity at 10 µM was -4.31%.

`CN1CCCc2cc(CNC(=O)c3ccncc3)ccc21`: the cytotoxicity at 10 µM is 7.03%.

Consider `Fc1ccc(F)c(CN2CCC(c3cc4ncccc4cn3)CC2)c1`, for which the cytotoxicity at 10 µM was -5.14%.

For the molecule `Cc1ccsc1CN1C[C@@H]2COC[C@]2(CNC(=O)c2ccco2)C1`, the cytotoxicity at 10 µM was -95.5%.

With `C1CCC(CN2Cc3nnn(CC4CC4)c3C(COCC3CC3)C2)C1` (stereo unspecified), the cytotoxicity at 10 µM came to 19.7%.

Regarding `CC1N(C)C(=O)COC12CCN(Cc1ccsc1)CC2` (stereo unspecified), the cytotoxicity at 10 µM is -5.24%.

On to `Cc1ccc(C(=O)N2CCC3(CCN3Cc3ccc(F)cc3)C2)cn1` (stereo unspecified), for which the cytotoxicity at 10 µM is -116%.

`Cn1cnc2c1C(COCC1CC1)CN(Cc1ccc3c(c1)OCO3)C2` (stereo unspecified): the cytotoxicity at 10 µM is -12%.

`Cn1ccnc1C(=O)N[C@@H]1CN(CC2CCOCC2)[C@@H]2CCCO[C@@H]21`: the cytotoxicity at 10 µM is -97.8%.

On to `O=C1C[C@H]2[C@@H](CCN2C(=O)Cc2ccsc2)N1Cc1cccnc1`, for which the cytotoxicity at 10 µM is -0.331%.

For the molecule `COc1no[n+]([O-])c1-c1ccccc1`, the cytotoxicity at 10 µM was 8.2%.
